What was measured:
[1] = Cytotoxicity against human Huh7.5 cells measured after 48 hrs by MTS assay; format: toxicity, cell-based, Huh-7; settings: for CC50 at 48 h: Huh7.5 cells; for Activity: huh-7, 48 h
Method in brief: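 Parental Huh7.5 cells were treated 12 h after seeding with 8-10 dilutions of compound or DMSO (1% final) for 48 h at 37 °C. Viability was read by MTS bioreduction to formazan. CC50 is the concentration halving the MTS signal, mean ± SD of three independent experiments.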

Hepatitis C virus [2] = test: Antiviral activity against HCV genotype 1b infected in human Huh7/Rep-Feo1b replicon cells assessed as inhibition of viral RNA replication at 50 uM measured after 48 hrs by luciferase reporter gene assay relative to control; format: functional, Hepacivirus hominis; settings: Huh-7, 48 h
Method in brief: (§1)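 Replicon cells (gt1b firefly luciferase; gt2a Renilla luciferase) in DMEM/10% FBS with G418, ~1 × 10^4 cells/well, dosed 12 h after seeding with 50 µM compound or DMSO (1% final) for 48 h at 37 °C. Cells were PBS-washed and luciferase read; % inhibition was taken versus DMSO-treated cells, mean±SD, n=3.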

Hepatitis C virus [3] = test: Antiviral activity against HCV genotype 1b infected in human Huh7/Rep-Feo1b replicon cells assessed as inhibition of viral RNA replication measured after 48 hrs by luciferase reporter gene assay; format: functional, cell-based, Hepacivirus hominis; settings: Huh-7, 48 h
Method in brief: (§2)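 EC50 from concentration-response in replicon cells (gt1b firefly, gt2a Renilla luciferase reporter) maintained with G418. Compound added 12 h post-seeding (~1 × 10^4 cells/well), 48 h exposure, DMSO 1% final. Luciferase was compared with DMSO controls; the value is the mean ± SD of three independent 8-12 point quarter-log dilution series, calculated with CalcuSyn.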

[4] = Selectivity index, ratio of CC50 for human Huh7.5 cells to EC50 for HCV genotype 1b infected in human Huh7/Rep-Feo1b replicon cells; design: species or system Huh-7
Hepatitis C virus [5] = test: Antiviral activity against HCV genotype 2a infected in human Huh7.5-FGR-JC1-Rluc2A replicon cells assessed as inhibition of viral RNA replication at 50 uM measured after 48 hrs by luciferase reporter gene assay relative to control; format: functional, Hepacivirus hominis; settings: Huh-7, 48 h; method in brief: as §1
Hepatitis C virus [6] = test: Antiviral activity against HCV genotype 2a infected in human Huh7.5-FGR-JC1-Rluc2A replicon cells assessed as inhibition of viral RNA replication incubated for 48 hrs by luciferase reporter gene assay; format: functional, cell-based, Hepacivirus hominis; settings: Huh-7, 48 h; method in brief: as §2
[7] = Selectivity index, ratio of CC50 for human Huh7.5 cells to EC50 for HCV genotype 2a infected in human Huh7.5-FGR-JC1-Rluc2A replicon cells; design: species or system Huh-7
Hepatitis C virus [8] = test: Antiviral activity against Hepatitis C virus genotype 1b infected in human MH14 cells assessed as inhibition of viral RNA replication after 48 hrs by quantitative RT-PCR analysis; format: functional, cell-based
Method in brief: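 MH-14 cells carrying HCV subgenomic replicons, in 12-well plates, were treated with a range of concentrations or DMSO 12 h after seeding. Cellular HCV RNA was quantified by qRT-PCR with HCV-specific primers, using β-actin primers as reference.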

EC50 (Hepatitis C virus [3]) | EC50 (Hepatitis C virus [6]) | EC50 (Hepatitis C virus [8]; MH14, 48 h) | SMILES | CC50 at 48 h [1] | inhibition at 50 µM (Hepatitis C virus [2]) | Ratio CC50/EC50 [4] | inhibition at 50 µM (Hepatitis C virus [5]) | Ratio CC50/EC50 [7] | inhibition (Hepatitis C virus [8]; Hepacivirus hominis) | Activity [1]
1.8 µM | 4.5 µM | 3.82 µM | CCOC(=O)[C@@H]1C[C@@H]2/C(=N/Nc3ccccc3)CCCC[C@@H]2N1S(=O)(=O)c1ccc(C)cc1 (racemic) | > 200 µM | 88% | 112.4 | 70% | 44.2 | Dose-dependent effect | 
7.1 µM | 6.1 µM |  | CCOC(=O)[C@H]1C[C@H]2C(=O)CCCC[C@H]2N1S(=O)(=O)c1ccc(C)cc1 (racemic) | > 200 µM | 89% | >28.2 | 84% | >32.8 |  | 77%
18.2 µM | 11.5 µM |  | C[C@]12C[C@@H](Cc3ccccc3)N(Cc3ccccc3)[C@H]1CCCC(=O)N2 (racemic) | > 50 µM | 87% | >2.7 | 95% | >4.3 |  | 60%
2 µM | 1.2 µM |  | OC1CCCC[C@H]2[C@H]1[C@@H](c1cccc(F)c1)CN2Cc1ccccc1 (mixture of isomers) | 36.9 µM | 99% | 18.4 | 99% | 30.8 |  | 28%

— ChEMBL document CHEMBL3865803, “Bicyclic octahydrocyclohepta[b]pyrrol-4(1H)one derivatives as novel selective anti-hepatitis C virus agents” (Eur J Med Chem, 2016)
